Target: Hck^3D V284C (Homo sapiens, UniProt P08631, V276C)
Experiment: Inhibitor IC50 determination, fluorescent SFK peptide kinase assay
Assay type: biochemical
Conditions: 1 mM ATP
How it was run: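 Kinase concentrations were set in the linear range by prior titration: Src3D WT or V284C at 7.5 nM, Hck3D WT or V284C at 5 nM. Kinase was incubated 30 min with test compound (30 μM top, 3-fold serial dilutions, 10 points) and 1 mM ATP in HEPES pH 7.5 buffer with MgCl2, EGTA, BSA, vanadate and BME. Then 20 μM pyrene-labelled SFK peptide was added for 2 h. Fluorescence was read at ex 344/em 405 nm, in triplicate.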

Chain of Hck^3D V284C (P08631 81-526 V276C): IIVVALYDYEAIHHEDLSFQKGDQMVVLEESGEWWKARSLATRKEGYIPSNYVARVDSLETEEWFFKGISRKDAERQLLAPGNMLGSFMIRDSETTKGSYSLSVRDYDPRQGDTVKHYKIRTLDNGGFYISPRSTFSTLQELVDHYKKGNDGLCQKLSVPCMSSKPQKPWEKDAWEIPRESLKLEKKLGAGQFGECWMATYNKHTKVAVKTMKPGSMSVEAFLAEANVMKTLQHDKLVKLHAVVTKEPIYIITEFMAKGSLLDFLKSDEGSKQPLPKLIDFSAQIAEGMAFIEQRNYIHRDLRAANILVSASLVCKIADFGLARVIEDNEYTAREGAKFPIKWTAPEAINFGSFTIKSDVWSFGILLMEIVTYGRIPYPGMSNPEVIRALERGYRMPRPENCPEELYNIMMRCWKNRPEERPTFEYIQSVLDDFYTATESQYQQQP

Compound | inhibition of Hck V284C (IC50, Figure 4C)
COCCn1c(/C=C(/C#N)C(=O)NC(C)C)c(-c2ccc(Cl)cc2)c2c(N)ncnc21 [compound 1, (E)- & (Z)-3-(4-Amino-5-(4-chlorophenyl)-7-(2-methoxyethyl)-7H-pyrrolo[2,3-d]pyrimidin-6-yl)-2-cyano-N-isopropylacrylamide] | potently inhibited
COCCn1c(/C=C(/C#N)C(=O)NC(C)C)c(-c2ccc(Oc3ccccc3)cc2)c2c(N)ncnc21 [compound 2, (E)- & (Z)-3-(4-Amino-7-(2-methoxyethyl)-5-(4-phenoxyphenyl)-7H-pyrrolo[2,3-d]pyrimidin-6-yl)-2-cyano-N-isopropylacrylamide] | potently inhibited

From article PMC6474823 (Molecular cell, 2019)
